*1 amine or outer side, *2 acyl side, *3 side chain or, on linkers, in order; H or OH if unused. Where a SMILES comes first, the peptide text is derived from it. [ ]: non-standard residue; d: D form. Ahppa(3S,4S) = O=C(C[C@H](O)[C@H](Cc1ccccc1)N[*:1])[*:2]; 1Nal = N[C@@H](Cc1cccc2ccccc12)C(=O)O; Sta = CC(C)C[C@H](N)[C@@H](O)CC(=O)O; Cha = N[C@@H](CC1CCCCC1)C(=O)O; Tle = CC(C)(C)[C@H](N)C(=O)O
Biological target: T1, Renin (Rattus norvegicus, UniProt P08424)
T1 sequence (P08424 whole entry): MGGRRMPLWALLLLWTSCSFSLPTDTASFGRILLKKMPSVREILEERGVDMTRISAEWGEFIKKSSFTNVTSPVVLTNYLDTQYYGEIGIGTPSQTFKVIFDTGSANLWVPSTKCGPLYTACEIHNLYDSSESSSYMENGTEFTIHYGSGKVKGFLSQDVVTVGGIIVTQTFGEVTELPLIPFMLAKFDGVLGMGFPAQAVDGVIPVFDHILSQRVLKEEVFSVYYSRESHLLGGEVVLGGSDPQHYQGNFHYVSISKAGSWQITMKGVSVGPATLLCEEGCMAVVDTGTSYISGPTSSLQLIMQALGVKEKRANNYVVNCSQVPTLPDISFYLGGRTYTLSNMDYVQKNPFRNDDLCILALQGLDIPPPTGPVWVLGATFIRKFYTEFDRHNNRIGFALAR
Test: Inhibitory activity against rat plasma renin in vitro.
Type: cell-free
Procedure, shortened: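 Pooled EDTA rat plasma with added PMSF 5 mM, 8-hydroxyquinoline 3 mM and extra EDTA 5 mM, at pH 7.4, mixed with serial 1:10 peptide dilutions (Tris/DMSO), split, and incubated 1 h at 37 and 0 °C.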

| SMILES | IC50 [µM] |
| --- | --- |
| COc1ccc(C[C@H](NC(C)=O)C(=O)N2CCC[C@H]2C(=O)N[C@@H](Cc2ccccc2)C(=O)N[C@H](C(=O)N[C@@H](CC(C)C)[C@@H](O)CC(=O)N[C@@H](CC(C)C)C(=O)N[C@@H](Cc2ccccc2)C(N)=O)C(C)C)cc1 (Ac-Y(Me)PFV[Sta]LF-NH2) | 0.034 |
| CC(C)[C@H](NC(=O)C[C@H](O)[C@H](Cc1ccccc1)NC(=O)[C@H](Cc1c[nH]cn1)NC(=O)[C@H](Cc1ccccc1)NC(=O)[C@@H]1CCCN1C(=O)[C@H](Cc1c[nH]cn1)NC(=O)[C@@H]1CCCN1)C(=O)N[C@@H](Cc1ccc(O)cc1)C(=O)N[C@@H](CCCCN)C(N)=O (H-PHPFH[Ahppa(3S,4S)]VYK-NH2) | 1.3 |
| CC(=O)N[C@@H](Cc1cccc2ccccc12)C(=O)N1CCC[C@H]1C(=O)N[C@@H](Cc1ccccc1)C(=O)N[C@H](C(=O)N[C@@H](CC(C)C)[C@@H](O)CC(=O)N[C@@H](CC(C)C)C(=O)N[C@@H](Cc1ccccc1)C(N)=O)C(C)C (Ac-[1Nal]PFV[Sta]LF-NH2) | 0.05 |
| CC[C@H](C)[C@H](NC(=O)[C@H](Cc1ccccc1)NC(=O)[C@@H]1CCCN1C(=O)[C@H](Cc1cnc[nH]1)NC(C)=O)C(=O)N[C@@H](Cc1ccccc1)[C@@H](O)CC(=O)N[C@@H](CC(C)C)C(=O)N[C@@H](Cc1ccccc1)C(N)=O (Ac-HPFI[Ahppa(3S,4S)]LF-NH2) | 1.27 |
| CC(C)C[C@H](NC(=O)[C@H](Cc1cnc[nH]1)NC(=O)[C@H](Cc1ccccc1)NC(=O)[C@@H]1CCCN1C(=O)[C@H](Cc1cnc[nH]1)NC(=O)[C@@H]1CCCN1)[C@@H](O)CC(=O)N[C@@H](Cc1ccc(O)cc1)C(=O)N[C@@H](Cc1ccc(O)cc1)C(=O)N[C@@H](CCCCN)C(N)=O (H-PHPFH[Sta]YYK-NH2) | 35 |
| CC(C)C[C@H](NC(=O)[C@H](Cc1cnc[nH]1)NC(=O)[C@H](Cc1ccccc1)NC(=O)[C@@H]1CCCN1C(=O)[C@H](Cc1cnc[nH]1)NC(=O)[C@@H]1CCCN1)[C@@H](O)CC(=O)N[C@@H](Cc1ccc(O)cc1)C(=O)N[C@@H](Cc1ccc(O)cc1)C(N)=O (H-PHPFH[Sta]YY-NH2) | 1.6 |
| CC(=O)N[C@@H](Cc1ccccc1)C(=O)N1CCC[C@H]1C(=O)N[C@@H](Cc1ccccc1)C(=O)N[C@H](C(=O)N[C@@H](CC(C)C)[C@@H](O)CC(=O)N[C@@H](CC(C)C)C(=O)N[C@@H](Cc1ccccc1)C(N)=O)C(C)C (Ac-FPFV[Sta]LF-NH2) | 0.042 |
| CC(=O)N[C@@H](Cc1c[nH]cn1)C(=O)N1CCC[C@H]1C(=O)N[C@@H](Cc1ccccc1)C(=O)N[C@H](C(=O)N[C@@H](CC(C)C)[C@@H](O)CC(=O)N[C@@H](CC(C)C)C(=O)N[C@@H](Cc1ccccc1)C(N)=O)C(C)C | 0.03 |
| CC(C)C[C@H](NC(=O)[C@H](Cc1c[nH]cn1)NC(=O)[C@H](Cc1ccccc1)NC(=O)[C@@H]1CCCN1C(=O)[C@H](Cc1c[nH]cn1)NC(=O)[C@@H]1CCCN1)[C@@H](O)CC(=O)N[C@H](C(=O)N[C@H](C(N)=O)[C@@H](C)O)[C@@H](C)O (H-PHPFH[Sta]TT-NH2) | 105 |
| CC(=O)N[C@@H](Cc1c[nH]cn1)C(=O)N1CCC[C@H]1C(=O)N[C@@H](Cc1ccccc1)C(=O)N[C@H](C(=O)N[C@@H](CC(C)C)[C@@H](O)CC(=O)N[C@@H](CC(C)C)C(=O)N[C@@H](Cc1ccccc1)C(N)=O)C(C)(C)C (Ac-HPF[Tle][Sta]LF-NH2) | 0.4 |
| CC(=O)N[C@@H](Cc1c[nH]cn1)C(=O)N1CCC[C@H]1C(=O)N[C@@H](Cc1cccc2ccccc12)C(=O)N[C@@H](Cc1c[nH]cn1)C(=O)N[C@@H](CC(C)C)[C@@H](O)CC(=O)N[C@@H](CC(C)C)C(=O)N[C@@H](Cc1ccccc1)C(N)=O (Ac-HP[1Nal]H[Sta]LF-NH2) | 0.22 |
| CC(C)C[C@H](NC(=O)[C@H](Cc1c[nH]cn1)NC(=O)[C@H](Cc1ccccc1)NC(=O)[C@@H]1CCCN1C(=O)[C@H](Cc1c[nH]cn1)NC(=O)[C@@H]1CCCN1)[C@@H](O)CC(=O)N[C@@H](Cc1ccc(O)cc1)C(=O)N[C@@H](Cc1ccc(O)cc1)C(=O)N[C@@H](CO)C(=O)N[C@@H](CCCCN)C(N)=O (H-PHPFH[Sta]YYSK-NH2) | 7.9 |

More lines, now with the values ahead:

| IC50 [µM] | SMILES |
| --- | --- |
| 0.65 | CC(=O)N[C@@H](Cc1cnc[nH]1)C(=O)N1CCC[C@H]1C(=O)N[C@@H](CC1CCCCC1)C(=O)N[C@@H](Cc1cnc[nH]1)C(=O)N[C@@H](CC(C)C)[C@@H](O)CC(=O)N[C@@H](CC(C)C)C(=O)N[C@@H](Cc1ccccc1)C(N)=O (Ac-HP[Cha]H[Sta]LF-NH2) |
| 0.31 | CC(=O)N[C@@H](Cc1cnc[nH]1)C(=O)N1CCC[C@H]1C(=O)N[C@@H](Cc1ccccc1)C(=O)N[C@@H](CC(C)C)C(=O)N[C@@H](CC(C)C)[C@@H](O)CC(=O)N[C@@H](CC(C)C)C(=O)N[C@@H](Cc1ccccc1)C(N)=O |
| 0.033 | CC(=O)N[C@@H](Cc1cnc[nH]1)C(=O)N1CCC[C@H]1C(=O)N[C@@H](Cc1ccccc1)C(=O)N[C@H](C(=O)N[C@@H](CC1CCCCC1)[C@@H](O)CC(=O)N[C@@H](CC(C)C)C(=O)N[C@@H](Cc1ccccc1)C(N)=O)C(C)C |
| ~1000 | CC(=O)N[C@@H](Cc1c[nH]cn1)C(=O)N1CCC[C@@H]1C(=O)N[C@H](C)C(=O)N[C@@H](Cc1c[nH]cn1)C(=O)N[C@@H](CC(C)C)[C@@H](O)CC(=O)N[C@@H](CC(C)C)C(=O)N[C@@H](Cc1ccccc1)C(N)=O |
| 0.05 | CC(=O)N[C@@H](Cc1cnc[nH]1)C(=O)N1CCC[C@H]1C(=O)N[C@@H](Cc1ccccc1)C(=O)N[C@@H](Cc1cnc[nH]1)C(=O)N[C@@H](CC1CCCCC1)[C@@H](O)CC(=O)N[C@@H](CC(C)C)C(=O)N[C@@H](Cc1ccccc1)C(N)=O |
| 0.24 | CC(C)C[C@H](NC(=O)C[C@H](O)[C@H](CC(C)C)NC(=O)[C@H](Cc1cnc[nH]1)NC(=O)[C@H](Cc1ccccc1)NC(=O)[C@@H]1CCCN1C(=O)[C@H](Cc1cnc[nH]1)NC(=O)[C@@H]1CCCN1)C(=O)N[C@@H](Cc1ccccc1)C(N)=O (H-PHPFH[Sta]LF-NH2) |
| 9.1 | CC(=O)N[C@@H](Cc1c[nH]cn1)C(=O)N1CCC[C@H]1C(=O)N[C@@H](CC(C)C)C(=O)N[C@@H](Cc1c[nH]cn1)C(=O)N[C@@H](CC(C)C)[C@@H](O)CC(=O)N[C@@H](CC(C)C)C(=O)N[C@@H](Cc1ccccc1)C(N)=O |
| 2.7 | CC(=O)N[C@@H](Cc1c[nH]cn1)C(=O)N1CCC[C@H]1C(=O)N[C@@H](Cc1ccccc1)C(=O)N[C@@H](Cc1c[nH]cn1)C(=O)N[C@@H](CC(C)C)[C@@H](O)CC(=O)N[C@@H](CC1CCCCC1)C(=O)N[C@@H](Cc1ccccc1)C(N)=O (Ac-HPFH[Sta][Cha]F-NH2) |
| ~1000 | CC(=O)N[C@@H](Cc1c[nH]cn1)C(=O)N1CCC[C@H]1C(=O)N[C@H](CC(C)C)C(=O)N[C@@H](Cc1c[nH]cn1)C(=O)N[C@@H](CC(C)C)[C@@H](O)CC(=O)N[C@@H](CC(C)C)C(=O)N[C@@H](Cc1ccccc1)C(N)=O |
| 1.9 | CC(=O)N[C@@H](Cc1cnc[nH]1)C(=O)N1CCC[C@H]1C(=O)N[C@@H](Cc1ccccc1)C(=O)N[C@@H](Cc1cnc[nH]1)C(=O)N[C@@H](CC(C)C)[C@@H](O)CC(=O)N[C@H](C(=O)N[C@@H](Cc1ccccc1)C(N)=O)C(C)(C)C (Ac-HPFH[Sta][Tle]F-NH2) |
| 0.15 | CC(=O)N[C@@H](Cc1cnc[nH]1)C(=O)N1CCC[C@H]1C(=O)N[C@@H](Cc1ccccc1)C(=O)N[C@@H](Cc1cnc[nH]1)C(=O)N[C@@H](Cc1ccccc1)[C@@H](O)CC(=O)N[C@@H](CC(C)C)C(=O)N[C@@H](Cc1ccccc1)C(N)=O (Ac-HPFH[Ahppa(3S,4S)]LF-NH2) |
